{
  "source": "ChEMBL document CHEMBL4138315",
  "about": "“Synthesis and Evaluation of a Novel Bivalent Selective Antagonist for the Mu-Delta Opioid Receptor Heterodimer that Reduces Morphine Withdrawal in Mice” (J Med Chem, 2018)",
  "key": {"Homo sapiens [1]": {"species_on_record": "Homo sapiens", "assay": "Selectivity ratio of KiH for human mu-delta opioid receptor heterodimer expressed in CHO cell membranes to Ki for human DOR expressed in CHO cell membranes", "type": "cell-based"}, "[2]": {"biological_target": "Delta-type opioid receptor (Homo sapiens, UniProt P41143)", "sequence (P41143 whole entry)": "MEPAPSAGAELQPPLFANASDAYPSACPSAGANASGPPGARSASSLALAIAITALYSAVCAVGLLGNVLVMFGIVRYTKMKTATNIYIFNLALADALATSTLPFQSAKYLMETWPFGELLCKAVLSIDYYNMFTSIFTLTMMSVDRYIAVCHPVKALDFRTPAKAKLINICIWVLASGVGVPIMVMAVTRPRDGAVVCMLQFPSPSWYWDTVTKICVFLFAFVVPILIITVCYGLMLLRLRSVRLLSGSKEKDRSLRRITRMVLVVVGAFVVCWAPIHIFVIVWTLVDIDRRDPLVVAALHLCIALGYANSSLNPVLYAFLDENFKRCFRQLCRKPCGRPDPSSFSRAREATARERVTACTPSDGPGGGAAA", "assay": "Antagonist activity at human DOR expressed in CHO cell membranes assessed as inhibition of CYM51010-induced [35S]-GTPgammaS binding preincubated for 5 mins followed by CYM51010 and [35S]-GTPgammaS addition measured after 80 mins", "type": "functional", "settings": "cho", "procedure,_shortened": "(§1)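 Membranes from CHO cells stably expressing human opioid receptor (N-terminal tagged) were preincubated 5 min with antagonist concentration curves, then given 1 µM CYM51010 and 0.1 nM 35S-GTPγS; 30°C, 80 min, GF/B filtration, scintillation counting. Normalized to CYM51010 alone (100%) and vehicle (0%). Fits: 1-site for MOR/DOR (IC50), 2-site for MDOR (IC50HIGH). N = 3-4, duplicate, mean ± SEM.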"}, "Mu-type opioid receptor": {"biological_target": "Mu-type opioid receptor (Homo sapiens, UniProt P35372)", "sequence (P35372 whole entry)": "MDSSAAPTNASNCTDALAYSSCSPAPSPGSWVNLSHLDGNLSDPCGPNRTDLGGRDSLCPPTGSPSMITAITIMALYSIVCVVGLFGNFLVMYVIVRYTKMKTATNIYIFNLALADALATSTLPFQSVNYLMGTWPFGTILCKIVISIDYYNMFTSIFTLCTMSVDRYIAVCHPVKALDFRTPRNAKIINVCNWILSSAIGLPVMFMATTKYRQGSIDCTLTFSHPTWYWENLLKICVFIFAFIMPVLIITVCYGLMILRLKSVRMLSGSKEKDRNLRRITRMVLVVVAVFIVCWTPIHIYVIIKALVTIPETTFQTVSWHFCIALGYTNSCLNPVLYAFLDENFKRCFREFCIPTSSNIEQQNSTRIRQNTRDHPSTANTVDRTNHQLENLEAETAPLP", "assay": "Antagonist activity at human MOR expressed in CHO cell membranes assessed as inhibition of CYM51010-induced [35S]-GTPgammaS binding preincubated for 5 mins followed by CYM51010 and [35S]-GTPgammaS addition measured after 80 mins", "type": "functional", "settings": "cho", "procedure,_shortened": "as §1"}, "Homo sapiens [3]": {"species_on_record": "Homo sapiens", "assay": "Selectivity ratio of IC50H for human mu-delta opioid receptor heterodimer expressed in CHO cell membranes to IC50 for human DOR expressed in CHO cell membranes", "type": "cell-based"}, "[4]": {"biological_target": "Opioid receptors; mu & delta (Homo sapiens, UniProt P41143+P35372)", "assay": "Antagonist activity at human mu-delta opioid receptor heterodimer expressed in CHO cell membranes assessed as inhibition of DAMGO-induced [35S]-GTPgammaS binding preincubated for 5 mins followed by DAMGO and [35S]-GTPgammaS addition measured after 80 mins", "type": "functional", "procedure,_shortened": "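MDOR-CHO membranes were preincubated 5 min with antagonist concentration curve, then 1 µM DAMGO and 0.1 nM 35S-GTPγS were added. Incubated 30°C, 80 min; filter harvest, scintillation counting. Normalized to agonist alone and vehicle. N = 3 independent experiments in duplicate.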"}, "Mus musculus [5]": {"species_on_record": "Mus musculus", "assay": "Antinociceptive activity in CD1 mouse assessed as reduction in morphine-induced nociception at 10 nmol pretreated for 5 mins followed by morphine injection measured up to 2 hrs by tail flick assay", "type": "functional, organism-based", "procedure,_shortened": "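Male CD-1 mice received 10 nmol icv (vehicle 2% DMSO/10% Tween80/88% water), 5 min before sc agonist. SNC80 was 10 mg/kg in 20% DMSO/10% Tween80/70% saline; morphine was given in saline. 52°C tail flick, 10 s cutoff, recorded over a 2 h time course; experimenter blinded.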"}, "Mus musculus [6]": {"test_system": "Mus musculus", "assay": "Reduction in morphine dependence expression in acute morphine dependence ICR mouse model assessed as reduction in jumping behavior at 1 nmol, icv up to 20 mins", "type": "functional, organism-based", "procedure,_shortened": "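Acute dependence: morphine 100 mg/kg sc, then naloxone 10 mg/kg ip 4 h later. 1 nmol icv or vehicle given 5 min before naloxone; one control arm had no naloxone. Mice observed 20 min in plexiglass cylinders; jumps counted, then urine and feces weighed.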"}, "Mus musculus [7]": {"test_system": "Mus musculus", "assay": "Reduction in morphine dependence expression in chronic morphine dependence ICR mouse model assessed as inhibition of naloxone-precipitated GI effects of withdrawal at 1 nmol, […] administered 5 mins prior to naloxone injection measured up to 20 mins", "type": "functional, organism-based"}},
  "note": "The source made the active and inactive calls.",
  "data": [
    {"compound": "N[C@@H](Cc1ccc(O)cc1)C(=O)N1Cc2ccccc2C[C@@H]1C(=O)NCC(=O)NCCCCC(=O)N[C@H](CCCCNC(=O)CCCCNC(=O)CNC(=O)[C@@H](Cc1cccc2ccccc12)NC(=O)[C@H](Cc1ccccc1)NC(=O)[C@@H]1CCCN1C(=O)[C@@H](N)Cc1ccc(O)cc1)C(=O)O", "values": [
      {"measurement": "Ratio Ki", "setting": "Homo sapiens [1]", "value": 133},
      {"measurement": "IC50", "setting": "[2]", "value": 0.076, "unit": "µM"},
      {"measurement": "IC50", "setting": "Mu-type opioid receptor", "value": "> 1", "unit": "µM"},
      {"measurement": "Ratio IC50", "setting": "Homo sapiens [3]", "value": 89},
      {"measurement": "IC50", "setting": "[4]", "value": 0.153, "unit": "µM"},
      {"measurement": "Activity", "setting": "Mus musculus [5]", "value": "Active"},
      {"measurement": "Activity", "setting": "Mus musculus [6]", "value": "inactive"},
      {"measurement": "Activity", "setting": "Mus musculus [7]", "value": "Active"}
    ]}
  ]
}
